Assay results taken from ChEMBL document CHEMBL4334423, “Synthesis, molecular docking, and biological evaluation of novel 2-pyrazoline derivatives as multifunctional agents for the treatment of Alzheimer's disease” (Medchemcomm, 2019).
The source made the active and inactive calls. No cut-off for these calls is given here.

Key:
[1] = target: T1, Cholinesterase (Equus caballus, UniProt P81908); assay: Inhibition of equine serum BChE using butyrylthiocholine iodide as substrate by Ellman's method
T1 sequence (P81908 whole entry): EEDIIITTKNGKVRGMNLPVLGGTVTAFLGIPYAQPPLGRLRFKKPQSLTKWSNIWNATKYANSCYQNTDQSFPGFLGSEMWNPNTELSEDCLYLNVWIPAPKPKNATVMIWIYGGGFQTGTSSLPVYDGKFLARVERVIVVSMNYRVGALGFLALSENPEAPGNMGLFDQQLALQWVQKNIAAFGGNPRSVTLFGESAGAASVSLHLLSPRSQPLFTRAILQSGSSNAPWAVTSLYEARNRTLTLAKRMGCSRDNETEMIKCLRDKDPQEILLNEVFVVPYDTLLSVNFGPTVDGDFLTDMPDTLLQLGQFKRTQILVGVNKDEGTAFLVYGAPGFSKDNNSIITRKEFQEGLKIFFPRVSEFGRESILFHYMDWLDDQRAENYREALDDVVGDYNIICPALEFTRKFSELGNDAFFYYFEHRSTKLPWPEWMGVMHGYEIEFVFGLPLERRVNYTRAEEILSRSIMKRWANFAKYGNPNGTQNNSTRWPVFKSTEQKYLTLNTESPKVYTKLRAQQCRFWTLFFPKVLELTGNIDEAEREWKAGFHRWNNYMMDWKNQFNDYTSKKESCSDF

[2] = test system: SH-SY5Y; assay: cells; format: functional; details: Homo sapiens
[3] = test system: SH-SY5Y; assay: cells; format: functional; details: Homo sapiens; remark: listed apart in the source
[4] = Selectivity index, ratio of IC50 for human recombinant AChE expressed in HEK293 cells to IC50 for equine serum BChE; format: cell-based
Outline: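 Both enzymes were run by the same Ellman method: substrate 0.2–0.5 mM, DTNB 0.125 mM, 100 mM MOPS pH 8.0, 25 °C, read at 412 nm. IC50 came from dose–response curves, and selectivity = IC50(AChE)/IC50(BChE).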

[5] = target: T2, Acetylcholinesterase (Homo sapiens, UniProt P22303); assay: Inhibition of human recombinant AChE expressed in HEK293 cells using acetylthiocholine iodide as substrate by Ellman's method
T2 sequence (P22303 whole entry): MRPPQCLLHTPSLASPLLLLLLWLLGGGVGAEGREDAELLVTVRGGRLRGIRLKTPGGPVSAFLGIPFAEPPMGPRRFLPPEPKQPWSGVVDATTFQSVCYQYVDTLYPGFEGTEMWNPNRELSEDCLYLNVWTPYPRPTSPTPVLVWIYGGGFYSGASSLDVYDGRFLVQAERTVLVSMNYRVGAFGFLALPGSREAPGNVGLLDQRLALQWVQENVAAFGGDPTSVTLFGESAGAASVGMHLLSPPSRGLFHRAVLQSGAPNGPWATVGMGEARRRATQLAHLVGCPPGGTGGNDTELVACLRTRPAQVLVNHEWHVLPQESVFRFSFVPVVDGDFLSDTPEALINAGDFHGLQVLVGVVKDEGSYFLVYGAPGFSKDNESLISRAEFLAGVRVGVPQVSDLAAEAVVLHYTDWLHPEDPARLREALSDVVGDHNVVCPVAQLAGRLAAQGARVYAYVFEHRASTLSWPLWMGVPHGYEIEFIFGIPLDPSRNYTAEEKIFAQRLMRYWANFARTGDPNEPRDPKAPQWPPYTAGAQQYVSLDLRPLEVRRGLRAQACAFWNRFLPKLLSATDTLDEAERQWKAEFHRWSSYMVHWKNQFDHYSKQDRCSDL

[6] = target: T2, Acetylcholinesterase; assay: Competitive inhibition of human recombinant AChE expressed in HEK293 cells using acetylthiocholine iodide as substrate by Dixon and slope replot analysis
Outline: (§1)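 Ellman assay. Enzyme added last to a mix of thiocholine substrate (0.2–0.5 mM) and 0.125 mM DTNB in 100 mM MOPS pH 8.0 at 25 °C. Absorbance was followed at 412 nm. For kinetics, Dixon plots (1/v versus I) were built at inhibitor 0.5, 1, 10 and 100 μM and fitted with slope replots to get Ki. IC50 came from dose–response curves.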

[7] = Cytotoxicity against mouse L929 cells assessed as cell viability at 10 uM incubated for 24 hrs by MTT assay (reference value: 100%); format: cell-based; details: read-out: Activity
Outline: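 L929 cells (ATCC CCL-1) seeded at 5000 per well, exposed to 10 μM compound for 24 h. MTT reagent was added, formazan dissolved in DMSO, and absorbance read at 570 and 690 nm. Viability is expressed relative to a non-treated control taken as 100%.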

[8] = target: Amyloid-beta precursor protein (Homo sapiens) (UniProt P05067); assay: Inhibition of human amyloid beta (1 to 42) self-induced aggregation assessed as Amyloid beta (1 to 42) aggregation at 100 uM incubated for 48 hrs by thioflavin T-based fluorescence assay (reference value: 100%); design: scale not given: the % may be the effect or the level left
Amyloid-beta precursor protein (Homo sapiens), sequence (P05067 whole entry): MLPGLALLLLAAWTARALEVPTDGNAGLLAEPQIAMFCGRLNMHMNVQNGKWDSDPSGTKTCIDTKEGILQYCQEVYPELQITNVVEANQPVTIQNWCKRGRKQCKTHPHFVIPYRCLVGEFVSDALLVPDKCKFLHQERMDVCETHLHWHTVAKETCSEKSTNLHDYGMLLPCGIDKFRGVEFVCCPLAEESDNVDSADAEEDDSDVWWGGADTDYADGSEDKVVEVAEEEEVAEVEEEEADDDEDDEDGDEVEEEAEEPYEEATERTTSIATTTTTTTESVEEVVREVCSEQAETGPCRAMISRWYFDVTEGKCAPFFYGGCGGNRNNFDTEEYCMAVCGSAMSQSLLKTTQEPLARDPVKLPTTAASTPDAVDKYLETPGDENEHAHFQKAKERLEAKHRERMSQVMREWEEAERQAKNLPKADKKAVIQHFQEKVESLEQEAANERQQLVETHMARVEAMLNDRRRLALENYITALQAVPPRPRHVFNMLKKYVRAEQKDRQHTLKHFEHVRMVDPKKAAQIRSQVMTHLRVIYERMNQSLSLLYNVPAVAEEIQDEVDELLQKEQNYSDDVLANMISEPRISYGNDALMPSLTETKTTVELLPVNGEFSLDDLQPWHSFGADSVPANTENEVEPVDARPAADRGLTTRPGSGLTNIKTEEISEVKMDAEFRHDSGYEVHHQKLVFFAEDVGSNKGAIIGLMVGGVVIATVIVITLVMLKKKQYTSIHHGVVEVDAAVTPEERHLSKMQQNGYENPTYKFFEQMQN

[9] = target: Amyloid-beta precursor protein (Homo sapiens) (UniProt P05067); assay: Inhibition of human amyloid beta (1 to 42) self-induced aggregation assessed as Amyloid beta (1 to 42) aggregation at 10 uM incubated for 48 hrs by thioflavin T-based fluorescence assay (reference value: 100%); design: scale not given: the % may be the effect or the level left
[10] = target: T1, Cholinesterase; assay: Partial non-competitive inhibition of equine serum BChE using butyrylthiocholine iodide as substrate by Dixon and slope replot analysis; outline: as §1
[11] = target: Cholinesterase (Equus caballus) (UniProt P81908); assay: Partial non-competitive inhibition of equine serum BChE assessed as decrease in Vmax with unchanged Km using butyrylthiocholine iodide as substrate by Dixon and slope replot analysis; outline: as §1
Cholinesterase (Equus caballus), sequence (P81908 whole entry): as the sequence (P81908 whole entry) above

Row | SMILES | IC50 [1] [µM] | viability at 10 µM [2] [%] | viability at 10 µM [3] [%] | Ratio IC50 [4] | IC50 [5] [µM] | Ki [6] [µM] | viability at 24 h, 10 µM [7] [%] | Activity [8] [%] | Activity [9] [%] | Ki [10] [µM] | inhibition [11]
1 | COc1ccc(C2=NN(C(C)=O)C(c3ccc(N4CCN(C)CC4)cc3)C2)cc1OC (stereo unspecified) | 6 | 93.6 | 95.6 | 1.1 | 6.5 | 0.63 | 93.3 | 72.6 |  |  | 
2 | COc1ccc(C2=NN(C(C)=O)C(c3ccc(N4CCC(Cc5ccccc5)CC4)cc3)C2)cc1OC (stereo unspecified) | 2.1 | 84.4 | 83.5 | 9.8 | 20.1 |  | 101 | 86.4 | 82.2 |  | 
3 | COc1ccc(C2=NN(C(C)=O)C(c3ccc(N4CCN(Cc5ccccc5)CC4)cc3)C2)cc1OC (stereo unspecified) | 0.5 | 87 | 69.3 | 128 | 62.8 |  | 93.3 | 89.8 |  |  | 
4 | COc1ccc(C2=NN(C(C)=O)C(c3ccc(-n4cncn4)cc3)C2)cc1OC (stereo unspecified) | 27.5 |  |  | 34.8 | 955 |  |  |  |  |  | 
5 | COc1ccc(C2=NN(C(C)=O)C(c3ccc(N4CCN(Cc5ccccc5)CC4)cc3)C2)cc1 (stereo unspecified) | 137 |  |  | 0.7 | 100 |  |  |  |  |  | 
6 | COc1ccc(C2=NN(C(C)=O)C(c3ccc(N4CCC(C)CC4)cc3)C2)cc1OC (stereo unspecified) | 3.9 | 81.1 | 78.4 | 19.9 | 77.4 |  | 95.4 | 63.4 | 80.6 |  | 
7 | COc1ccc(C2=NN(C(C)=O)C(c3ccc(-n4ccnc4)cc3)C2)cc1OC (stereo unspecified) | 32.7 |  |  | 6.3 | 206 |  |  |  |  |  | 
8 | CCN1CCN(c2ccc(C3CC(c4ccc(OC)c(OC)c4)=NN3C(C)=O)cc2)CC1 (stereo unspecified) | 0.5 | 87.4 | 67.9 | 104 | 47.9 |  | 89.2 | 83.4 |  | 2.22 | Active
9 | CCN1CCN(c2ccc(C3CC(c4ccc(OC)cc4)=NN3C(C)=O)cc2)CC1 (stereo unspecified) | 217 |  |  | 1 | 221 |  |  |  |  |  | 
10 | COc1ccc(C2=NN(C(C)=O)C(c3ccc(N4CCN(c5ccccc5)CC4)cc3)C2)cc1OC (stereo unspecified) | 1900 |  |  | 0.2 | 295 |  |  |  |  |  | 
11 | COc1cc2c(cc1OC)C(=O)C(CC1CCN(Cc3ccccc3)CC1)C2 (stereo unspecified) [DONEPEZIL] |  | 69 | 62.5 |  |  |  |  |  |  |  | 
12 | COc1ccc(C2=NN(C(C)=O)C(c3ccc(-n4cnc5ccccc54)cc3)C2)cc1OC (stereo unspecified) | 254 |  |  | 1.2 | 319 |  |  |  |  |  | 
13 | CO[C@H]1/C=C/O[C@@]2(C)Oc3c(C)c(O)c4c(O)c(c(/C=N/N5CCN(C)CC5)c(O)c4c3C2=O)NC(=O)/C(C)=C\C=C\[C@H](C)[C@H](O)[C@@H](C)[C@@H](O)[C@@H](C)[C@H](OC(C)=O)[C@@H]1C |  |  |  |  |  |  |  | 48.4 |  |  | 
